Results from ChEMBL document CHEMBL1153240, “Microwave assisted synthesis and in vitro cytotoxicities of substituted (Z)-2-amino-5-(1-benzyl-1H-indol-3-yl)methylene-1-methyl-1H-imidazol-4(5H)-ones against human tumor cell lines” (2010).

What was measured:
Type in all cases: functional
[1] = Cytotoxicity against human […] cells
Procedure, shortened: (§1)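 NCI 60-cell-line panel, five-dose response study. Effect is plotted against log10 drug concentration for each cell line. GI50 is the molar concentration giving a 50% reduction in net protein increase relative to control cells. LC50 is the concentration lethal to 50% of cells.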

SK-MEL-2 = experiment: Cytotoxicity against human SK-MEL-2 cells; procedure, shortened: as §1
MCF7 = experiment: Cytotoxicity against human MCF7 cells; procedure, shortened: as §1
HT-29 = experiment: Cytotoxicity against human HT-29 cells
Procedure, shortened: (§2)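 NCI 60-cell-line panel, five-concentration dose-response. Cytotoxic effect was plotted against log10 drug concentration for each line. GI50 is the molar concentration giving a 50% reduction in net protein increase relative to control cells. LC50 is the concentration lethal to 50% of cells. Both were read from the curves.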

M14 = experiment: Cytotoxicity against human M14 cells; procedure, shortened: as §1
A549 = experiment: Cytotoxicity against human A549 cells; procedure, shortened: as §1
T47D = experiment: Cytotoxicity against human T47D cells
Procedure, shortened: (§3)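 NCI 60 human tumor cell line panel, five-dose dose-response study. Cytotoxic effect was plotted against log10 drug concentration for each cell line. GI50 is the molar concentration giving 50% reduction in net protein increase versus control cells. LC50 is the concentration lethal to 50% of cells.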

OVCAR-4 = experiment: Cytotoxicity against human OVCAR4 cells; procedure, shortened: as §1
NCI-H226 = experiment: Cytotoxicity against human NCI-H226 cells; procedure, shortened: as §1
SNB-75 = experiment: Cytotoxicity against human SNB75 cells; procedure, shortened: as §1
UACC-257 = experiment: Cytotoxicity against human UACC257 cells; procedure, shortened: as §3
SNB-19 = experiment: Cytotoxicity against human SNB19 cells; procedure, shortened: as §1
SK-MEL-5 = experiment: Cytotoxicity against human SK-MEL-5 cells; procedure, shortened: as §1
OVCAR-8 = experiment: Cytotoxicity against human OVCAR8 cells; procedure, shortened: as §1
SN12C = experiment: Cytotoxicity against human SN12C cells; procedure, shortened: as §1
LOX IMVI = experiment: Cytotoxicity against human LOXIMVI cells; procedure, shortened: as §1
HCT-116 = experiment: Cytotoxicity against human HCT116 cells; procedure, shortened: as §1
HOP-62 = experiment: Cytotoxicity against human HOP62 cells; procedure, shortened: as §1
TK-10 = experiment: Cytotoxicity against human TK10 cells; procedure, shortened: as §3
HOP-92 = experiment: Cytotoxicity against human HOP92 cells; procedure, shortened: as §1
BT-549 = experiment: Cytotoxicity against human BT549 cells; procedure, shortened: as §1
UO-31 = experiment: Cytotoxicity against human UO31 cells; procedure, shortened: as §3
MDA-MB-231 = experiment: Cytotoxicity against human MDA-MB-231 cells; procedure, shortened: as §1
EKVX = experiment: Cytotoxicity against human EKVX cells; procedure, shortened: as §1
786-0 = experiment: Cytotoxicity against human 786-0 cells; procedure, shortened: as §1
SF-268 = experiment: Cytotoxicity against human SF268 cells; procedure, shortened: as §1
HCT-15 = experiment: Cytotoxicity against human HCT15 cells; procedure, shortened: as §1
CCRF-CEM = experiment: Cytotoxicity against human CCRF-CEM cells; procedure, shortened: as §1
IGROV-1 = experiment: Cytotoxicity against human IGROV1 cells; procedure, shortened: as §1
NCI-H322M = experiment: Cytotoxicity against human NCI-H322M cells; procedure, shortened: as §1
SR = experiment: Cytotoxicity against human SR cells; procedure, shortened: as §1
MDA-MB-468 = experiment: Cytotoxicity against human MDA-MB-468 cells; procedure, shortened: as §1
MDA-MB-435 = experiment: Cytotoxicity against human MDA-MB-435 cells; procedure, shortened: as §2
HL-60 = experiment: Cytotoxicity against human HL60 cells; procedure, shortened: as §1
SW-620 = experiment: Cytotoxicity against human SW620 cells; procedure, shortened: as §3
NCI-H23 = experiment: Cytotoxicity against human NCI-H23 cells; procedure, shortened: as §1
CAKI-1 = experiment: Cytotoxicity against human Caki1 cells; procedure, shortened: as §1
U-251 = experiment: Cytotoxicity against human U251 cells; procedure, shortened: as §3
SF-539 = experiment: Cytotoxicity against human SF539 cells; procedure, shortened: as §1
[2] = Cytotoxicity against human Hs 578T cells; procedure, shortened: as §1
OVCAR-3 = experiment: Cytotoxicity against human OVCAR-3 cells; procedure, shortened: as §1
NCI-H460 = experiment: Cytotoxicity against human NCI-H460 cells; procedure, shortened: as §1
SF-295 = experiment: Cytotoxicity against human SF295 cells; procedure, shortened: as §1
RXF 393 = experiment: Cytotoxicity against human RXF393 cells; procedure, shortened: as §1
ACHN = experiment: Cytotoxicity against human ACHN cells; procedure, shortened: as §1
OVCAR-5 = experiment: Cytotoxicity against human OVCAR5 cells; procedure, shortened: as §1
KM12 = experiment: Cytotoxicity against human KM12 cells; procedure, shortened: as §1
SK-MEL-28 = experiment: Cytotoxicity against human SK-MEL-28 cells; procedure, shortened: as §1
DU-145 = experiment: Cytotoxicity against human DU145 cells; procedure, shortened: as §1
K562 = experiment: Cytotoxicity against human K562 cells; procedure, shortened: as §1
MOLT-4 = experiment: Cytotoxicity against human MOLT4 cells; procedure, shortened: as §1
SK-OV-3 = experiment: Cytotoxicity against human SKOV3 cells; procedure, shortened: as §1
PC-3 = experiment: Cytotoxicity against human PC3 cells; procedure, shortened: as §1
A498 = experiment: Cytotoxicity against human A498 cells; procedure, shortened: as §1
Malme-3M = experiment: Cytotoxicity against human MALME-3M cells; procedure, shortened: as §1
HCC 2998 = experiment: Cytotoxicity against human HCC2998 cells; procedure, shortened: as §1
COLO 205 = experiment: Cytotoxicity against human COLO205 cells; procedure, shortened: as §2
NCI-H522 = experiment: Cytotoxicity against human NCI-H522 cells; procedure, shortened: as §1
NCI/ADR-RES = experiment: Cytotoxicity against human NCI/ADR-RES cells; procedure, shortened: as §1
[3] = read-out: LC50 (the source's name)

COC(=O)c1ccc(Cn2cc(/C=C3/C(=O)N=C(N)N3C)c3ccccc32)cc1
GI50 [1]: 3.25 µM
LC50 (concentration lethal to 50% of cells) [1]: > 100 µM
GI50 (SK-MEL-2): 2.7 µM
CC50 (SK-MEL-2; [3]): > 100 µM
GI50 (MCF7): 2.45 µM
CC50 (MCF7; [3]): 77.8 µM
GI50 (HT-29): 2.17 µM
GI50 (M14): 1.9 µM
LC50 (M14): 7.25 µM
GI50 (A549): 5.05 µM
CC50 (A549; [3]): > 100 µM
GI50 (T47D): 1.5 µM
CC50 (T47D; [3]): 5.74 µM
GI50 (OVCAR-4): 2.18 µM
CC50 (OVCAR-4; [3]): > 100 µM
GI50 (NCI-H226): 2.26 µM
LC50 (NCI-H226): > 100 µM
GI50 (SNB-75): 1.46 µM
LC50 (concentration lethal to 50% of cells) (SNB-75): 5.47 µM
GI50 (UACC-257): 17.9 µM
LC50 (UACC-257): > 100 µM
GI50 (SNB-19): 2.39 µM
CC50 (SNB-19; [3]): 31 µM
GI50 (SK-MEL-5): 1.69 µM
LC50 (SK-MEL-5): 5.75 µM
GI50 (OVCAR-8): 3.45 µM
CC50 (OVCAR-8; [3]): > 100 µM
GI50 (SN12C): 1.74 µM
CC50 (SN12C; [3]): 8.59 µM
GI50 (LOX IMVI): 1.89 µM
LC50 (LOX IMVI): 8.66 µM
GI50 (HCT-116): 1.79 µM
CC50 (HCT-116; [3]): 7.7 µM
GI50 (HOP-62): 1.99 µM
CC50 (HOP-62; [3]): 33 µM
GI50 (TK-10): 3.16 µM
CC50 (TK-10; [3]): > 100 µM
GI50 (HOP-92): 1.51 µM
CC50 (HOP-92; [3]): 7.75 µM
GI50 (BT-549): 1.73 µM
CC50 (BT-549; [3]): > 100 µM
GI50 (UO-31): 3.2 µM
CC50 (UO-31; [3]): > 100 µM
GI50 (MDA-MB-231): 2.01 µM
LC50 (MDA-MB-231): 14.3 µM
GI50 (EKVX): > 100 µM
CC50 (EKVX; [3]): > 100 µM
GI50 (786-0): 1.75 µM
LC50 (786-0): 5.85 µM
GI50 (SF-268): 2.56 µM
CC50 (SF-268; [3]): > 100 µM
GI50 (HCT-15): 2.27 µM
CC50 (HCT-15; [3]): > 100 µM
GI50 (CCRF-CEM): 2.91 µM
CC50 (CCRF-CEM; [3]): > 100 µM
GI50 (IGROV-1): 5.91 µM
CC50 (IGROV-1; [3]): > 100 µM
GI50 (NCI-H322M): 2.56 µM
CC50 (NCI-H322M; [3]): > 100 µM
GI50 (SR): 2.48 µM
CC50 (SR; [3]): > 100 µM
GI50 (MDA-MB-468): 1.63 µM
LC50 (MDA-MB-468): 6.78 µM
GI50 (MDA-MB-435): 1.93 µM
GI50 (HL-60): 2.67 µM
LC50 (HL-60): > 100 µM
GI50 (SW-620): 2.2 µM
CC50 (SW-620; [3]): > 100 µM
GI50 (NCI-H23): 3.23 µM
LC50 (concentration lethal to 50% of cells) (NCI-H23): 58.8 µM
GI50 (CAKI-1): 35.1 µM
GI50 (U-251): 1.81 µM
CC50 (U-251; [3]): 7.72 µM
GI50 (SF-539): 1.54 µM
CC50 (SF-539; [3]): 5.56 µM
GI50 [2]: 2.17 µM
LC50 [2]: > 100 µM
GI50 (OVCAR-3): 2.29 µM
CC50 (OVCAR-3; [3]): 7.98 µM
GI50 (NCI-H460): 2.55 µM
CC50 (NCI-H460; [3]): > 100 µM
GI50 (SF-295): 2.36 µM
CC50 (SF-295; [3]): > 100 µM
GI50 (RXF 393): 1.95 µM
CC50 (RXF 393; [3]): 8.71 µM
GI50 (ACHN): 1.76 µM
CC50 (ACHN; [3]): 6.14 µM
GI50 (OVCAR-5): 1.9 µM
CC50 (OVCAR-5; [3]): 18.5 µM
GI50 (KM12): 3.18 µM
CC50 (KM12; [3]): > 100 µM
GI50 (SK-MEL-28): 1.78 µM
CC50 (SK-MEL-28; [3]): 6.14 µM
GI50 (DU-145): 2.25 µM
CC50 (DU-145; [3]): 14.8 µM
GI50 (K562): 2.23 µM
CC50 (K562; [3]): > 100 µM
GI50 (MOLT-4): 2.42 µM
CC50 (MOLT-4; [3]): > 100 µM
GI50 (SK-OV-3): 1.98 µM
CC50 (SK-OV-3; [3]): 8.68 µM
GI50 (PC-3): 6.27 µM
CC50 (PC-3; [3]): > 100 µM
GI50 (A498): 14.1 µM
CC50 (A498; [3]): 53.2 µM
GI50 (Malme-3M): 1.7 µM
CC50 (Malme-3M; [3]): 8.33 µM
GI50 (HCC 2998): 2.99 µM
CC50 (HCC 2998; [3]): 4.71 µM
GI50 (COLO 205): 1.91 µM
GI50 (NCI-H522): 1.93 µM
LC50 (NCI-H522): > 100 µM
GI50 (NCI/ADR-RES): 9.46 µM
CC50 (NCI/ADR-RES; [3]): > 100 µM
